This is an account of results in ChEMBL document CHEMBL2021913, “Synthesis and biological evaluation of some novel thiazole substituted benzotriazole derivatives” (2012).

The MIC is the lowest concentration found to suppress growth.

The structures appear in SMILES notation. Values after ≈ are worked out from the molar mass of the structure shown. Active and inactive are the calls of the source. No cut-off for these calls is given here.

What all share (type): functional
For experiment [1], the system named is Candida albicans. In words: Antimicrobial activity against Candida albicans 3471 at 35 degC after 48 hrs by CLSI method based antimicrobial assay. Particulars: for MFC: read-out: MFC99.9. An outline of the steps: (§1)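 Broth microdilution following CLSI guidelines over 256 to 1 µg/mL. MIC90 is the lowest concentration completely inhibiting growth. For MFC, 0.1 mL from each tube spread on agar and CFU counted after 48 h at 35 °C; MFC is lowest concentration killing 99.9% of inoculum. MFC/MIC ratio calculated: […], ≤4 as fungicidal.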

Experiment [2] has as its system Candida albicans. Briefly: Antimicrobial activity against Candida albicans 3471 at 128 ug/disc at 37 degC after 24 to 72 hrs by agar-well diffusion assay. The conditions noted are these: for zone of inhibition at 128 µg/disc: read-out: DIZ. In short, it runs like this:
(§2)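 Potato dextrose agar base plates overlaid with seeded agar cooled to 40 °C and inoculated with spores from 10-day cultures, final 1 × 10⁶ spores/mL. Compounds dissolved in DMSO at 128 µg/mL and applied on 6 mm filter-paper discs placed on chilled seeded medium. Nystatin positive control, DMSO negative control. Incubation 24–72 h at 37 °C. Inhibition zone diameter read by vernier caliper.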
(In agar diffusion tests the substance spreads into inoculated agar from a disc or well.)

Experiment [3] concerns Escherichia coli. In words: Antimicrobial activity against Escherichia coli 2109 at 128 ug/disc at 35 degC after 24 hrs by agar-well diffusion assay. The conditions noted are these: for zone of inhibition at 128 µg/disc: Escherichia coli, 2109, 24 h, read-out: DIZ. An outline of the steps: (§3)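 Agar-well diffusion: 24 h bacterial cultures adjusted to 0.5 McFarland (1.5 × 10⁸ CFU/mL) and mixed into molten Mueller-Hinton agar before pouring. 6 mm wells punched and each filled with 50 µL of compound stock or control. Plates incubated 35 °C for 24 h. Zone of growth inhibition diameter measured with vernier caliper.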

In experiment [4] the test system is Staphylococcus aureus. Briefly: Antimicrobial activity against Staphylococcus aureus 2079 at 35 degC after 18 to 24 hrs by NCCLS method based antimicrobial assay. The conditions noted are these: for MBC: read-out: MBC99.9.
Experiment [5] relates to Aspergillus niger. Briefly: Antimicrobial activity against Aspergillus niger 545 at 128 ug/disc at 37 degC after 24 to 72 hrs by agar-well diffusion assay. The conditions noted are these: for zone of inhibition at 128 µg/disc: read-out: DIZ; for diameter of the inhibition zone (DIZ): in the assay text read “disc diffusion assay” for “agar-well diffusion assay”. An outline of the steps: as §2

Experiment [6] deals with Escherichia coli. In words: Antimicrobial activity against Escherichia coli 2109 at 35 degC after 18 to 24 hrs by NCCLS method based antimicrobial assay. The conditions noted are these: for MBC: read-out: MBC99.9.
Experiment [7] relates to Bacillus subtilis. In words: Antimicrobial activity against Bacillus subtilis 2250 at 128 ug/disc at 35 degC after 24 hrs by agar-well diffusion assay. The conditions noted are these: for zone of inhibition at 128 µg/disc: Bacillus subtilis, 2250, 24 h, read-out: DIZ. In short, it runs like this: as §3
In experiment [8] the test system is Pseudomonas aeruginosa. In words: Antimicrobial activity against Pseudomonas aeruginosa 2036 at 35 degC after 18 to 24 hrs by NCCLS method based antimicrobial assay.
Experiment [9] relates to Pseudomonas aeruginosa. In words: Antimicrobial activity against Pseudomonas aeruginosa 2036 at 128 ug/disc at 35 degC after 24 hrs by agar-well diffusion assay. An outline of the steps:
as §3

Experiment [10] concerns Bacillus subtilis. Briefly: Antimicrobial activity against Bacillus subtilis 2250 at 35 degC after 18 to 24 hrs by NCCLS method based antimicrobial assay. Particulars: for MBC: read-out: MBC99.9.
Experiment [11] concerns Staphylococcus aureus. In words: Antimicrobial activity against Staphylococcus aureus 2079 at 128 ug/disc at 35 degC after 24 hrs by agar-well diffusion assay. The conditions noted are these: for zone of inhibition at 128 µg/disc: Staphylococcus aureus, 2079, 24 h, read-out: DIZ. An outline of the steps: as §3
For experiment [12], the system named is Aspergillus niger. In words: Antimicrobial activity against Aspergillus niger 545 at 35 degC after 48 hrs by CLSI method based antimicrobial assay. The conditions noted are these: for MFC: read-out: MFC99.9. An outline of the steps: as §1
The test system of experiment [13] is Aspergillus niger. Briefly: Ratio of MFC99.9 to MIC90 for Aspergillus niger 545 at 35 degC after 48 hrs by CLSI method based antimicrobial assay. An outline of the steps:
as §1

Experiment [14] has as its system Candida albicans. In words: Ratio of MFC99.9 to MIC90 for Candida albicans 3471 at 35 degC after 48 hrs by CLSI method based antimicrobial assay. In short, it runs like this:
as §1

Consider `FC(F)(F)c1cc(/C(Cn2nnc3ccccc32)=N\Nc2nc(-c3ccc(Cl)cc3)cs2)cc(C(F)(F)F)c1`, for which the MFC99.9 result in [1] was “inactive”. Also, the MIC result in experiment [1], in [4], in [8] and in experiment [10] was “inactive” in each case. The “diameter of the inhibition zone (DIZ)” value in [2], in experiment [7], in experiment [9] and in [11] was “inactive” throughout. In addition, the zone of inhibition at 128 µg/disc was found to be 18.7 mm in experiment [3] and 19.7 mm in experiment [5]. Besides, the MBC99.9 result in experiment [4], in experiment [8] and in [10] was “inactive” each time. The MIC was 128 µg/mL (≈ 220 µM) in experiment [6] and 16 µg/mL (≈ 27.5 µM) in experiment [12] (Aspergillus niger, 545, 48 h). Also, the MBC in experiment [6] worked out at 256 µg/mL (≈ 441 µM). In addition, the MFC in experiment [12] (Aspergillus niger, 545, 48 h) came out at 64 µg/mL (≈ 110 µM). In experiment [13], the Ratio turned out to be 4.

Regarding `Clc1ccc(/C(Cn2nnc3ccccc32)=N\Nc2nc(-c3ccc(Cl)cc3)cs2)cc1`, the MIC in experiment [1] (Candida albicans, 3471, 48 h) amounted to 16 µg/mL (≈ 33.4 µM); in experiment [4] it was 64 µg/mL (≈ 134 µM); in experiment [8] it was 128 µg/mL (≈ 267 µM); in experiment [10], 32 µg/mL (≈ 66.8 µM); in [12] (Aspergillus niger, 545, 48 h), 32 µg/mL (≈ 66.8 µM). Also, the MFC was found to be 32 µg/mL (≈ 66.8 µM) in experiment [1] (Candida albicans, 3471, 48 h) and 32 µg/mL (≈ 66.8 µM) in [12] (Aspergillus niger, 545, 48 h). Besides, the zone of inhibition at 128 µg/disc in experiment [2] came out at 21 mm; in experiment [5], 18.2 mm; in [7], 25.1 mm; in experiment [9] (Pseudomonas aeruginosa, 2036, 24 h, read-out: DIZ), 11.3 mm; in [11], 27.9 mm. Moreover, the results for the MBC in experiment [4], in experiment [8] (read-out: MBC99.9) and in experiment [10] were 32 µg/mL (≈ 66.8 µM), 128 µg/mL (≈ 267 µM) and 64 µg/mL (≈ 134 µM), respectively. Besides, the MBC99.9 result in [6] was “inactive”. Besides, the MIC entry in experiment [6] is “inactive”. The Ratio in experiment [14] is recorded as 2; in [13], 1.

As to `FC(F)(F)c1cc(-c2csc(N/N=C(/Cn3nnc4ccccc43)c3ccc(Cl)cc3)n2)cc(C(F)(F)F)c1`, the MIC in experiment [1] (Candida albicans, 3471, 48 h) is 64 µg/mL (≈ 110 µM); in experiment [6] it was 32 µg/mL (≈ 55.1 µM). For the same compound, the MFC in [1] (Candida albicans, 3471, 48 h) is 128 µg/mL (≈ 220 µM). For the same compound, the figures for the zone of inhibition at 128 µg/disc in [2] and in experiment [3] were 13.7 mm and 21.1 mm, respectively. Besides, the MBC99.9 result in [4], in [8] and in [10] was “inactive” in each case. Moreover, the MIC entry in experiment [4], in [8] and in experiment [10] was “inactive” throughout. The “diameter of the inhibition zone (DIZ)” value in experiment [5], in experiment [7], in experiment [9] and in [11] was “inactive” throughout. Besides, the MBC in experiment [6] is 64 µg/mL (≈ 110 µM). The Ratio in [14] is given as 2. The MFC99.9 entry in experiment [12] is “inactive”.

On to `Fc1ccc(/C(Cn2nnc3ccccc32)=N\Nc2nc(-c3ccc(Br)cc3)cs2)cc1`, for which the MIC in [1] (Candida albicans, 3471, 48 h) turned out to be 128 µg/mL (≈ 252 µM); in experiment [4], 64 µg/mL (≈ 126 µM); in experiment [10], 64 µg/mL (≈ 126 µM). Also, in [1] (Candida albicans, 3471, 48 h), the MFC was 256 µg/mL (≈ 505 µM). Besides, the results for the zone of inhibition at 128 µg/disc in [2], in experiment [7] and in experiment [11] were 14.7 mm, 22.8 mm and 20.9 mm, respectively. The “diameter of the inhibition zone (DIZ)” value in experiment [3], in experiment [5] and in [9] was “inactive” throughout. Moreover, the MBC in experiment [4] and in [10] was 128 µg/mL (≈ 252 µM) in each case. In addition, the MBC99.9 entry in experiment [6] and in experiment [8] was “inactive” throughout. Also, the MIC result in experiment [6], in experiment [8] and in [12] was “inactive” throughout. The Ratio in experiment [14] was determined as 2. The MFC99.9 entry in experiment [12] was “inactive”.
